In ChEMBL document CHEMBL3608272, “Design, synthesis and anticancer properties of novel oxa/azaspiro[4,5]trienones as potent apoptosis inducers through mitochondrial disruption” (2015):
Values belong to the compound of their own block, whether it stands above or below them. Active and inactive are the calls of the source. The rule behind the calls is not given here.

Key:
MCF7 [1] = test: Induction of apoptosis in human MCF7 cells assessed as induction of caspase-9 activity at 1 uM incubated for 48 hrs by ELISA method relative to control; format: functional
Method in brief: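 MCF-7 cells were treated for 48 h, pelleted, washed in PBS and lysed for 15 min. After centrifugation at 20,000 rpm for 15 min, caspase-9 activity in the supernatant was measured with a kit ELISA and expressed relative to untreated control. Mean ± SD of two experiments run in triplicate.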

MCF7 [2] = test: Anti-proliferative activity against human MCF7 cells incubated for 48 hrs by SRB assay; format: functional; settings: MCF7, 48 h
Method in brief: (§1)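 SRB assay. Cells in DMEM with 10% FBS were seeded and grown 24 h at 37 °C in CO2. Compounds were diluted from a 10 mM DMSO stock to 1, 5 and 10 µM, with DMSO at most 0.1%, and exposed 48 h. Cells were fixed with 10% TCA for 60 min at 4 °C and stained 20 min at room temperature with 0.4% SRB in 1% acetic acid. Dye was eluted with 10 mM trizma base and absorbance read at 540 nm. Run in triplicate; GI50 given as mean ± SD of three determinations.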

DU-145 = test: Anti-proliferative activity against human DU145 cells incubated for 48 hrs by SRB assay; format: functional; settings: DU-145, 48 h; method in brief: as §1
A549 = test: Anti-proliferative activity against human A549 cells incubated for 48 hrs by SRB assay; format: functional; settings: A549, 48 h
HepG2 = test: Anti-proliferative activity against human HepG2 cells incubated for 48 hrs by SRB assay; format: functional; settings: HepG2, 48 h; method in brief: as §1
MCF7 [3] = test: Induction of cell cycle arrest in human MCF7 cells assessed as accumulation at sub G1 phase at 0.5 uM incubated for 48 hrs by propidium iodide staining based flow cytometry (reference value: 2.75%); format: functional
Method in brief: (§2)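 MCF-7 cells were treated 48 h, harvested, washed in PBS, fixed in ice-cold 70% ethanol and stained with propidium iodide. Phase distribution was measured by flow cytometry and compared with untreated cells.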

MCF7 [4] = test: Induction of cell cycle arrest in human MCF7 cells assessed as accumulation at sub G1 phase at 1 uM incubated for 48 hrs by propidium iodide staining based flow cytometry (reference value: 2.75%); format: functional; method in brief: as §2
MCF7 [5] = test: Induction of cell cycle arrest in human MCF7 cells assessed as accumulation at G0/G1 phase at 0.5 uM incubated for 48 hrs by propidium iodide staining based flow cytometry (reference value: 77.79%); format: functional; method in brief: as §2
MCF7 [6] = test: Induction of cell cycle arrest in human MCF7 cells assessed as accumulation at G0/G1 phase at 1 uM incubated for 48 hrs by propidium iodide staining based flow cytometry (reference value: 77.79%); format: functional; method in brief: as §2
MCF7 [7] = test: Induction of cell cycle arrest in human MCF7 cells assessed as accumulation at S phase at 0.5 uM incubated for 48 hrs by propidium iodide staining based flow cytometry (reference value: 0.99%); format: functional; method in brief: as §2
MCF7 [8] = test: Induction of cell cycle arrest in human MCF7 cells assessed as accumulation at S phase at 1 uM incubated for 48 hrs by propidium iodide staining based flow cytometry (reference value: 0.99%); format: functional; method in brief: as §2
MCF7 [9] = test: Induction of cell cycle arrest in human MCF7 cells assessed as accumulation at G2/M phase at 0.5 uM incubated for 48 hrs by propidium iodide staining based flow cytometry (reference value: 11.98%); format: functional; method in brief: as §2
MCF7 [10] = test: Induction of cell cycle arrest in human MCF7 cells assessed as accumulation at G2/M phase at 1 uM incubated for 48 hrs by propidium iodide staining based flow cytometry (reference value: 11.98%); format: functional; method in brief: as §2
MCF7 [11] = test: Reduction in mitochondrial membrane potential in human MCF7 cells at 0.5 and 1 uM incubated for 48 hrs by JC1 dye staining based flow cytometry; format: functional, cell-based
Method in brief: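 MCF-7 cells (1 × 10^6 per well) in six-well plates were treated 48 h, trypsinized, washed in PBS and stained with 5 µg/mL JC-1 for 15 min at 37 °C. Cells were rinsed three times, resuspended in prewarmed medium and analysed by flow cytometry in the FL1 and FL2 channels.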

MCF7 [12] = test: Induction of ROS generation in human MCF7 cells at 0.5 uM incubated for 48 hrs by DCFDA dye based flow cytometry (reference value: 1.2%); format: functional
MCF7 [13] = test: Induction of ROS generation in human MCF7 cells at 1 uM incubated for 48 hrs by DCFDA dye based flow cytometry (reference value: 1.2%); format: functional
MCF7 [14] = test: Induction of apoptosis in human MCF7 cells assessed as necrotic cells levels at 0.5 uM incubated for 48 hrs by Annexin V-FITC and propidium iodide staining based flow cytometry (reference value: 0.86%); format: functional
MCF7 [15] = test: Induction of apoptosis in human MCF7 cells assessed as necrotic cells levels at 1 uM incubated for 48 hrs by Annexin V-FITC and propidium iodide staining based flow cytometry (reference value: 0.86%); format: functional
MCF7 [16] = test: Induction of apoptosis in human MCF7 cells assessed as late apoptotic cells levels at 0.5 uM incubated for 48 hrs by Annexin V-FITC and propidium iodide staining based flow cytometry (reference value: 3.08%); format: functional
MCF7 [17] = test: Induction of apoptosis in human MCF7 cells assessed as late apoptotic cells levels at 1 uM incubated for 48 hrs by Annexin V-FITC and propidium iodide staining based flow cytometry (reference value: 3.08%); format: functional
MCF7 [18] = test: Induction of apoptosis in human MCF7 cells assessed as viable cells levels at 0.5 uM incubated for 48 hrs by Annexin V-FITC and propidium iodide staining based flow cytometry (reference value: 92.5%); format: functional
MCF7 [19] = test: Induction of apoptosis in human MCF7 cells assessed as viable cells levels at 1 uM incubated for 48 hrs by Annexin V-FITC and propidium iodide staining based flow cytometry (reference value: 92.5%); format: functional
MCF7 [20] = test: Induction of apoptosis in human MCF7 cells assessed as early apoptotic cells levels at 0.5 uM incubated for 48 hrs by Annexin V-FITC and propidium iodide staining based flow cytometry (reference value: 3.57%); format: functional
MCF7 [21] = test: Induction of apoptosis in human MCF7 cells assessed as early apoptotic cells levels at 1 uM incubated for 48 hrs by Annexin V-FITC and propidium iodide staining based flow cytometry (reference value: 3.57%); format: functional
MCF7 [22] = test: Induction of apoptosis in human MCF7 cells assessed as increase in p53 protein levels at 1 uM incubated for 48 hrs by Western blot method; format: functional, cell-based
Method in brief: (§3)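 MCF-7 cells were treated for 48 h and lysed in ice-cold RIPA buffer with PMSF, aprotinin, leupeptin, pepstatin and NaF. Protein was quantified by Bradford, and 50 µg per lane was run on 12% SDS-PAGE and transferred to PVDF. Membranes were blocked 2 h in TBST with 5% blocking powder, probed with primary antibody overnight and HRP secondary for 1 h at room temperature, then detected by chemiluminescence.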

MCF7 [23] = test: Induction of apoptosis in human MCF7 cells assessed as increase in p21 protein levels at 1 uM incubated for 48 hrs by Western blot method; format: functional, cell-based; method in brief: as §3
MCF7 [24] = test: Induction of apoptosis in human MCF7 cells assessed as increase in p27 protein levels at 1 uM incubated for 48 hrs by Western blot method; format: functional, cell-based; method in brief: as §3
MCF7 [25] = test: Induction of apoptosis in human MCF7 cells assessed as increase in Bax protein levels at 1 uM incubated for 48 hrs by Western blot method; format: functional, cell-based; method in brief: as §3
MCF7 [26] = test: Induction of apoptosis in human MCF7 cells assessed as reduction in Bcl2 protein levels at 1 uM incubated for 48 hrs by Western blot method; format: functional, cell-based; method in brief: as §3

Structure (SMILES): CSc1ccc(C2=C(c3ccccc3)C3(C=CC(=O)C=C3)N(C)C2=O)cc1
- GI50 (MCF7 [2]): 15.8 µM
- GI50 (DU-145): 26.4 µM
- GI50 (A549): 50.4 µM
- GI50 (HepG2): 18.7 µM

Structure (SMILES): COc1ccc(C2=C(c3ccccc3)C3(C=CC(=O)C=C3)N(C)C2=O)cc1
- GI50 (MCF7 [2]): 45.4 µM
- GI50 (DU-145): 55.7 µM
- GI50 (A549): 98 µM
- GI50 (HepG2): 61.7 µM

Structure (SMILES): COc1ccc(C2=C(c3ccccc3)C3(C=CC(=O)C=C3)N(C)C2=O)c(OC)c1
- GI50 (MCF7 [2]): 71.7 µM
- GI50 (DU-145): 62.7 µM
- GI50 (A549): 101 µM
- GI50 (HepG2): 69.1 µM

Structure (SMILES): CN1C(=O)C(c2ccc(C=O)s2)=C(c2ccccc2)C12C=CC(=O)C=C2
- GI50 (MCF7 [2]): 3.6 µM
- GI50 (DU-145): 8.2 µM
- GI50 (A549): 16.6 µM
- GI50 (HepG2): 13.9 µM

Structure (SMILES): CN1C(=O)C(c2ccc(C#N)cc2)=C(c2ccccc2)C12C=CC(=O)C=C2
- GI50 (MCF7 [2]): 13.6 µM
- GI50 (DU-145): 11.6 µM
- GI50 (A549): 25.4 µM
- GI50 (HepG2): 16.6 µM

Structure (SMILES): CN1C(=O)C(c2ccc(C(F)(F)F)cc2)=C(c2ccccc2)C12C=CC(=O)C=C2
- GI50 (MCF7 [2]): 8.1 µM
- GI50 (DU-145): 17.6 µM
- GI50 (A549): 30.3 µM
- GI50 (HepG2): 13.7 µM

The next lines start with results.

- GI50 (MCF7 [2]): 1 µM
- GI50 (DU-145): 1.9 µM
- GI50 (A549): 4 µM
- GI50 (HepG2): 1.5 µM
Structure (SMILES): O=C1C=CC2(C=C1)OC(=O)C(c1ccc([N+](=O)[O-])cc1)=C2c1ccccc1
- fold change (FC) (MCF7 [1]): 2
- Activity (MCF7 [3]): 4.38%
- Activity (MCF7 [4]): 3.69%
- Activity (MCF7 [5]): 84.21%
- Activity (MCF7 [6]): 89.15%
- Activity (MCF7 [7]): 0.34%
- Activity (MCF7 [8]): 1.75%
- Activity (MCF7 [9]): 3.35%
- Activity (MCF7 [10]): 0.76%
- inhibition (MCF7 [11]): Active
- Activity (MCF7 [12]): 30.4%
- Activity (MCF7 [13]): 78.5%
- Activity (MCF7 [14]): 1.96%
- Activity (MCF7 [15]): 3.77%
- Activity (MCF7 [16]): 6.76%
- Activity (MCF7 [17]): 28.87%
- Activity (MCF7 [18]): 85.41%
- Activity (MCF7 [19]): 57.24%
- Activity (MCF7 [20]): 5.87%
- Activity (MCF7 [21]): 10.13%
- Activity (MCF7 [22]): Active
- Activity (MCF7 [23]): Active
- Activity (MCF7 [24]): Active
- Activity (MCF7 [25]): Active
- Activity (MCF7 [26]): Active

- GI50 (MCF7 [2]): 3.4 µM
- GI50 (DU-145): 2.7 µM
- GI50 (A549): 6.2 µM
- GI50 (HepG2): 3.5 µM
Structure (SMILES): O=C1C=CC2(C=C1)OC(=O)C(c1ccc(O)cc1)=C2c1ccccc1

- GI50 (MCF7 [2]): 1.7 µM
- GI50 (DU-145): 2.4 µM
- GI50 (A549): 8.1 µM
- GI50 (HepG2): 3.3 µM
Structure (SMILES): O=C1C=CC2(C=C1)OC(=O)C(c1ccc(CO)cc1)=C2c1ccccc1

- GI50 (MCF7 [2]): 1.2 µM
- GI50 (DU-145): 4.3 µM
- GI50 (A549): 7.8 µM
- GI50 (HepG2): 6.3 µM
Structure (SMILES): COC(=O)/C=C/C1=C(c2ccccc2)C2(C=CC(=O)C=C2)OC1=O

- GI50 (MCF7 [2]): 3.5 µM
- GI50 (DU-145): 4.8 µM
- GI50 (A549): 6.3 µM
- GI50 (HepG2): 6.3 µM
Structure (SMILES): O=C1C=CC2(C=C1)OC(=O)C(c1ccc(C(=O)O)cc1)=C2c1ccccc1

- GI50 (MCF7 [2]): 1 µM
- GI50 (DU-145): 0.9 µM
- GI50 (A549): 4.6 µM
- GI50 (HepG2): 1.4 µM
Structure (SMILES): COc1ccc(F)cc1C1=C(c2ccccc2)C2(C=CC(=O)C=C2)OC1=O
- fold change (FC) (MCF7 [1]): 2
- Activity (MCF7 [3]): 2.89%
- Activity (MCF7 [4]): 3.25%
- Activity (MCF7 [5]): 81.44%
- Activity (MCF7 [6]): 88.42%
- Activity (MCF7 [7]): 1.12%
- Activity (MCF7 [8]): 1.3%
- Activity (MCF7 [9]): 9.63%
- Activity (MCF7 [10]): 2.2%
- inhibition (MCF7 [11]): Active
- Activity (MCF7 [12]): 16.2%
- Activity (MCF7 [13]): 57.4%
- Activity (MCF7 [14]): 1.69%
- Activity (MCF7 [15]): 4.77%
- Activity (MCF7 [16]): 7.25%
- Activity (MCF7 [17]): 24.21%
- Activity (MCF7 [18]): 86.85%
- Activity (MCF7 [19]): 64.39%
- Activity (MCF7 [20]): 4.22%
- Activity (MCF7 [21]): 6.64%
- Activity (MCF7 [22]): Active
- Activity (MCF7 [23]): Active
- Activity (MCF7 [24]): Active
- Activity (MCF7 [25]): Active
- Activity (MCF7 [26]): Active
